# Measurements from publication PMC10147382 (ACS chemical neuroscience, 2022).
# Several values for one entry are separate records, joined by “and”; a condition that tells them apart may be missing. Equal entries are not always repeated. Where two headings read alike, the source gives them in different places.
# Assays:
# mice [1] = settings: cited from earlier work
# 5-HT2A receptor [2] = target: T1, 5-HT2A receptor (Homo sapiens, UniProt P28223); test: G protein; type: cell-based; settings: for decrease in potency versus the alpha-methyl (DOx) counterpart: Gq dissociation (Gq versus G11 for Ariadne/DOM)
# Target sequence in this assay (P28223 whole entry): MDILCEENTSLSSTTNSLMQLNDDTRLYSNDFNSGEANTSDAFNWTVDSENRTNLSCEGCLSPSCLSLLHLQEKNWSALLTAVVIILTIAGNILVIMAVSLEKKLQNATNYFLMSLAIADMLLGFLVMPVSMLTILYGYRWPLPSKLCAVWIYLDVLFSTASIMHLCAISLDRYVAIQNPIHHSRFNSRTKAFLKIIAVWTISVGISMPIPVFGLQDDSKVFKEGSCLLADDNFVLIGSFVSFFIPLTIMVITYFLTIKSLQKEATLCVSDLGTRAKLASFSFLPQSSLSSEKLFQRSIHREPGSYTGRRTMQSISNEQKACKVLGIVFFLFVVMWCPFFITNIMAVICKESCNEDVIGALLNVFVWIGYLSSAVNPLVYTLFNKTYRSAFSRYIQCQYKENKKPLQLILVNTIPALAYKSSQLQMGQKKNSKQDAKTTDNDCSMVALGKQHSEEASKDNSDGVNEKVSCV
# mice [3] = test: Open field test; type: in vivo, mouse; settings: mouse, in vivo
# mice [4] = test: Head twitch response; type: in vivo, mouse; settings: for HTR response: 15 min period
# 5-HT2A receptor [5] = target: T1, 5-HT2A receptor; test: Calcium flux assay; type: cell-based
# Summary of the method: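 Flp-In 293 T-Rex cells stably carry tetracycline-inducible human 5-HT2A or 5-HT2C. Expression is induced with tetracycline (2 ug/mL) the day before, with about 7,500 cells/well in 1% dialyzed FBS. Cells are loaded with Fluo-4 Direct for 1 h at 37°C in HBSS/20 mM HEPES pH 7.4 with 2.5 mM probenecid, then held 15 min at RT. Fluorescence is read 10 s baseline, then 5-10 min after drug. Peak fold-over-basal or AUC is normalized to % 5-HT, with EC50/Emax from nonlinear regression.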
# Target sequence in this assay (P28223 whole entry): as above
# 5-HT2A receptor [6] = target: T1, 5-HT2A receptor; test: Radioligand displacement assay; type: binding; settings: standard radioligand 125I-DOI
# Target sequence in this assay (P28223 whole entry): as above
# 5-HT2A receptors [7] = settings: cited from earlier work
# 5-HT2A receptors [8] = settings: cited from earlier work; remark: listed apart in the source
# 5-HT2A receptor [9] = target: T1, 5-HT2A receptor; test: β-arrestin2 recruitment BRET assay; type: cell-based; settings: for efficacy: normalized to 5-HT
# Target sequence in this assay (P32121 whole entry): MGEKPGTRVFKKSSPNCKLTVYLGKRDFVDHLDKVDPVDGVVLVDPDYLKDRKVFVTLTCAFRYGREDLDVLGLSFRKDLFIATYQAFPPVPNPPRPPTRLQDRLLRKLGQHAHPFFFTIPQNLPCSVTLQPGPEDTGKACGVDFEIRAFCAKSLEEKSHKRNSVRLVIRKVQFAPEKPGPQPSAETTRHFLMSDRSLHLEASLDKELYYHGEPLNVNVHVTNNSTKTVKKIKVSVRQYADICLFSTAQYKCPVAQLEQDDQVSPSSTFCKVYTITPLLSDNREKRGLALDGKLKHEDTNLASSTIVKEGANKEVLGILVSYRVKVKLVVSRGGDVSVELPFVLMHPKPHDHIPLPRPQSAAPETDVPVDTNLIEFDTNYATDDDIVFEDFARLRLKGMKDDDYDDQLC
# Target sequence in this assay (P28223 whole entry): as the sequence (P28223 whole entry) above
# humans = settings: cited from earlier work
# 5-HT2B receptor [10] = target: T2, 5-HT2B receptor (Homo sapiens, UniProt P41595); test: G protein; type: cell-based
# [11] = target: serotonin transporter (SERT) (Homo sapiens, UniProt P31645); test: SafetyScreen44 broad screen; type: binding; settings: 10 uM
# Summary of the method: (§1)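 Broad binding screen of 44 targets (GPCRs, nuclear receptors, ion channels, monoamine transporters, enzymes) with racemic test compound at 10 uM. Read-out is % displacement of each target's standard radioligand. A positive hit is defined as more than 50% displacement.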
# [12] = target: norepinephrine transporter (NET) (Homo sapiens, UniProt P23975); test: SafetyScreen44 broad screen; type: binding; settings: 10 uM
# Summary of the method: as §1
# 5-HT2C receptor = target: T3, 5-HT2C receptor (Homo sapiens, UniProt P28335); test: G protein; type: cell-based
# T3 sequence (P28335 33-458): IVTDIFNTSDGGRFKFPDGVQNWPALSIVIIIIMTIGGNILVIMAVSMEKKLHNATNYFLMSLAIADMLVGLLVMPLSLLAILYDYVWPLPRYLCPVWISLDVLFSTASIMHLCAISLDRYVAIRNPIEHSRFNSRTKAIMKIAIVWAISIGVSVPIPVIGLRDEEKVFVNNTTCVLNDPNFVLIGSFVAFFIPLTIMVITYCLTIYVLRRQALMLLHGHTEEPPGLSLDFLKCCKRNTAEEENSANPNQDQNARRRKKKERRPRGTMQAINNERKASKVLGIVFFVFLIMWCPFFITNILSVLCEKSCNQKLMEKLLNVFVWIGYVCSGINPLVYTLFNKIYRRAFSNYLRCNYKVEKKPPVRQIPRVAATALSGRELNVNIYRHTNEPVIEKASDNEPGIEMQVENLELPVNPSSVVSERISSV
# dopamine 2 receptor = dopamine 2 receptor (Homo sapiens, UniProt P14416); test: Activity at other aminergic receptors
# 5-HT1F receptor = 5-HT1F receptor (Homo sapiens, UniProt P30939); test: 5-HTome G protein activation BRET screen; type: cell-based
# Summary of the method: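 Human 5-HT receptors (12 in the panel) are tested by G protein-dissociation BRET2. Cells are reverse-transfected about 48 h before assay with receptor:Gα-Rluc8:Beta:GFP2-γ (TRUPATH) at 1:1:1:1 and plated in 1% dFBS. Drug is added in HBSS/20 mM HEPES pH 7.4 with 0.3% BSA and 0.03% ascorbic acid, then incubated 60 min at 37°C. Coelenterazine 400a is 5 uM final. The 510/400 ratio is normalized to % positive control, with EC50/Emax from log(agonist) vs response. Three independent experiments in triplicate.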
# [13] = target: dopamine transporter (DAT) (Homo sapiens, UniProt Q01959); test: SafetyScreen44 broad screen; type: binding; settings: 10 uM
# Summary of the method: as §1
# dopamine 1 receptor = dopamine 1 receptor (Homo sapiens, UniProt P21728); test: Activity at other aminergic receptors
# rats [14] = settings: cited from earlier work
# adrenergic receptors = test: Activity at other aminergic receptors; settings: no/low activity
# [15] = Brain and plasma pharmacokinetic evaluation; type: in vivo, mouse; settings: brain and plasma PK
# 5-HT2A receptor [16] = target: T1, 5-HT2A receptor; test: SafetyScreen44 broad screen; type: binding; settings: 10 uM Ariadne; positive hit threshold
# Summary of the method: as §1
# Target sequence in this assay (P28223 whole entry): as the sequence (P28223 whole entry) above
# 5-HT2B receptor [17] = target: T2, 5-HT2B receptor; test: SafetyScreen44 broad screen; type: binding; settings: 10 uM Ariadne; positive hit threshold
# Summary of the method: as §1
# rat smooth muscle = settings: compared to serotonin and (R)-DOM ref 11; cited from earlier work
# rats [18] = settings: cited from earlier work; remark: listed apart in the source
# cats = settings: in comparison to (R)-DOM ref 10; cited from earlier work
# 5-HT2C receptors = settings: cited from earlier work
# [19] = phosphoinositide turnover ref 40
# T2 sequence (P41595 whole entry): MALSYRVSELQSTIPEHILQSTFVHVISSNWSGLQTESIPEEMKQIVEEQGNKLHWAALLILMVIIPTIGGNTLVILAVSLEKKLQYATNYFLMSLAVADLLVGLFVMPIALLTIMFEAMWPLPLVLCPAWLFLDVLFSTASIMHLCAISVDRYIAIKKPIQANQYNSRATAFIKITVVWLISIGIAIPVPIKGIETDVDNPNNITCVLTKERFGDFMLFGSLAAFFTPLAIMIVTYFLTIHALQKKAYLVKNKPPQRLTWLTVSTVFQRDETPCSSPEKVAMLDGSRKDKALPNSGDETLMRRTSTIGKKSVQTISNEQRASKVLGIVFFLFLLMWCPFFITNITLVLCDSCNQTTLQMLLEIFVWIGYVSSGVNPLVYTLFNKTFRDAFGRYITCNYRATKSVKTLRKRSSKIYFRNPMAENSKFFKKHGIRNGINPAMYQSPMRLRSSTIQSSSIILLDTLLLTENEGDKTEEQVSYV
# 5-HT1F receptor, sequence (P30939 whole entry): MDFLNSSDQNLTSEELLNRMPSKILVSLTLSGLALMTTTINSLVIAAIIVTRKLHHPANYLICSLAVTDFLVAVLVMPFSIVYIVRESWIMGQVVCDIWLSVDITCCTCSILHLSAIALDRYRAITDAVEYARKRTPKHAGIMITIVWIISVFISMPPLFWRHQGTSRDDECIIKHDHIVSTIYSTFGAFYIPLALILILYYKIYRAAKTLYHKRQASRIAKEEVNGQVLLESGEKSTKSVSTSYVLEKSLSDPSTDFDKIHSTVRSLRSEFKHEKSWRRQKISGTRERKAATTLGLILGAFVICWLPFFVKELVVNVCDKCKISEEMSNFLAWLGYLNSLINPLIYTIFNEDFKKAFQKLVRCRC
# serotonin transporter (SERT), sequence (P31645 whole entry): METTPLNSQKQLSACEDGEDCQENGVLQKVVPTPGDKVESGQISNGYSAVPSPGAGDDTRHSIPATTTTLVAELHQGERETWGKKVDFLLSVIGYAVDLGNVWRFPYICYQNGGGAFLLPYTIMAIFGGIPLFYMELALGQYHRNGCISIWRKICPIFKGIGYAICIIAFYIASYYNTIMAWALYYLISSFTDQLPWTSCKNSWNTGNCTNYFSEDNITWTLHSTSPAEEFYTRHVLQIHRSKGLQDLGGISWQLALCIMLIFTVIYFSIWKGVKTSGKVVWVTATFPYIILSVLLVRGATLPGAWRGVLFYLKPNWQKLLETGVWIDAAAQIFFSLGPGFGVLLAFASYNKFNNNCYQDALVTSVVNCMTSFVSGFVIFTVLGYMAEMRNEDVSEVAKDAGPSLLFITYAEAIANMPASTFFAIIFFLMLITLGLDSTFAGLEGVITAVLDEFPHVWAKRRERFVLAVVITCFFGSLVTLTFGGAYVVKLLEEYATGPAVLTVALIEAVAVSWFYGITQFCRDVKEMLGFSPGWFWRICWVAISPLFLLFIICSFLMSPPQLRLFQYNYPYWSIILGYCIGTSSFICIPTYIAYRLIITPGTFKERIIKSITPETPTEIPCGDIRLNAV
# dopamine 1 receptor, sequence (P21728 whole entry): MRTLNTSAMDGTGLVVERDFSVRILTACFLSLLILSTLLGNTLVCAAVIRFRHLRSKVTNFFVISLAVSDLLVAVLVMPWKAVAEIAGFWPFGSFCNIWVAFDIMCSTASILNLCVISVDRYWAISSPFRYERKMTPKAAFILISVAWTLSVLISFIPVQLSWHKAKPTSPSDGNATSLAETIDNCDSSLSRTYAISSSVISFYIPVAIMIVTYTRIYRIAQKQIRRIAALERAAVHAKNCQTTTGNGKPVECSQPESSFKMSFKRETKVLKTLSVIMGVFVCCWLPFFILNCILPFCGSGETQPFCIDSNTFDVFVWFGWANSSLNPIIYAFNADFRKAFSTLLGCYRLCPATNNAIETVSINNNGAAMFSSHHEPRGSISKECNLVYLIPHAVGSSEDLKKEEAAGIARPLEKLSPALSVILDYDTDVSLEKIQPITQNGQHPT
# dopamine 2 receptor, sequence (P14416 whole entry): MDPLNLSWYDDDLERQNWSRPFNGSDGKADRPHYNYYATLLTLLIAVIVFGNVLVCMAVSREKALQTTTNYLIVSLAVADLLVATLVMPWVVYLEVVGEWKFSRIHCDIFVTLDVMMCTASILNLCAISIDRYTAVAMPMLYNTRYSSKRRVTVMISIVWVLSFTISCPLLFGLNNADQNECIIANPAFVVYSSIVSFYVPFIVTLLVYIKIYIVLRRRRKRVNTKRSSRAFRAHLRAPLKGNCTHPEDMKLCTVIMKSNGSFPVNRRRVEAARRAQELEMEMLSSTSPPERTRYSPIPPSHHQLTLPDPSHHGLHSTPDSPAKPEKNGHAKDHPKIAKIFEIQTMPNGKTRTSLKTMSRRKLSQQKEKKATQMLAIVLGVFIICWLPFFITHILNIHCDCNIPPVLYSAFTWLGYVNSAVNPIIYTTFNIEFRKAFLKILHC
# norepinephrine transporter (NET), sequence (P23975 whole entry): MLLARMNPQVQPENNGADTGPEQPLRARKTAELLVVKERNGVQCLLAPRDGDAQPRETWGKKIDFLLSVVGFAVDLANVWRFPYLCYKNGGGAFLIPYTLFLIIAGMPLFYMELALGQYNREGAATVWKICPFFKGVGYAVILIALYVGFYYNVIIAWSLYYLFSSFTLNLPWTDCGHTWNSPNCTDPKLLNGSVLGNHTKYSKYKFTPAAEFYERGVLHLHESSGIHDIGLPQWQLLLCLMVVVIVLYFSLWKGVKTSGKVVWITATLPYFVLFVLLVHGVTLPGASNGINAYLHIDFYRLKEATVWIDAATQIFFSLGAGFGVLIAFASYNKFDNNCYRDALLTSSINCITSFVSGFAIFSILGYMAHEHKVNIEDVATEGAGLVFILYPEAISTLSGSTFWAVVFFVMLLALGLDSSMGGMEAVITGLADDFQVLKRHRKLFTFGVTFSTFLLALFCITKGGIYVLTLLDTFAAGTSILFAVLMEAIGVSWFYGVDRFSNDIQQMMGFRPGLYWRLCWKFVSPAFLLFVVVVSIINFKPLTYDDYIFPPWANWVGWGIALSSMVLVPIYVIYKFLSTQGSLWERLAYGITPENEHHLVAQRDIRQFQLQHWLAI
smiles,measurement,setting,value
CN(C)CCc1c[nH]c2cccc(OP(=O)(O)O)c12 [psilocybin],HTR counts,mice [1],15-25 HTR events per 15 min
"CCCc1cc(OC)c(CC(C)N)cc1OC (stereo not shown) [DOPR, reference compound]",increase in Gq dissociation potency compared to DOM,5-HT2A receptor [2]; Gq dissociation,20- to 30 fold
same,time in the center of the arena,mice [3],trend for spending less time in the center of the arena
same,dose of peak (maximum) HTR,mice [4]; s.c.,1 mg/kg
same,time to maximum HTR frequency post-drug administration,mice [4]; s.c.,10 min
CC[C@H](N)Cc1cc(OC)c(C)cc1OC [(S)-Ariadne],EC50,5-HT2A receptor [5]; read-out: EC50 (calcium flux),132 nM
same,Emax (calcium flux),5-HT2A receptor [5]; relative to 5-HT,63%
same,Ki,5-HT2A receptor [6],220 nM
"CCN(CC)CCc1c[nH]c2cc(F)ccc12 [6F-DET, 6-fluoro-diethyltryptamine]",Emax,5-HT2A receptors [7]; [19],63%
same,drop in efficacy versus DET,5-HT2A receptors [7]; [19],20%
same,weaker signaling potency (EC50 values) versus DET,5-HT2A receptors [7]; [19],6 fold
same,"affinity for 5-HT2A receptors, DET versus 6F-DET",5-HT2A receptors [8],nearly identical affinity
CCCc1cc(OC)c(CC(N)CC)cc1OC (stereo not shown) [4C-Pr],loss in efficacy versus the alpha-methyl (DOx) counterpart,5-HT2A receptor [2]; Gq dissociation,15%
same,decrease in potency versus the alpha-methyl (DOx) counterpart,5-HT2A receptor [2],20-30 fold
same,decrease in potency versus the alpha-methyl (DOx) counterpart,5-HT2A receptor [9],10 fold
same,drop in efficacy versus the alpha-methyl (DOx) counterpart,5-HT2A receptor [9],15%
CCCC(N)Cc1cc(OC)c(C)cc1OC (stereo not shown) [5C-D],decrease in potency relative to Ariadne,5-HT2A receptor [2]; Figure 3D signaling assays,~ 2 fold
same,drop in efficacy relative to Ariadne,5-HT2A receptor [2]; Figure 3D signaling assays,~ 15%
same,HTR response,mice [4]; s.c.,indistinguishable from vehicle
"CCN(CC)CCc1c[nH]c2ccccc12 [DET, diethyltryptamine]",Emax,5-HT2A receptors [7]; [19],82%
same,"affinity for 5-HT2A receptors, DET versus 6F-DET",5-HT2A receptors [8],nearly identical affinity
"COc1cc(CC(C)N)c(OC)cc1I (stereo not shown) [DOI, reference compound]",increase in Gq dissociation potency compared to DOM,5-HT2A receptor [2]; Gq dissociation,20- to 30 fold
CCC(N)Cc1cc(OC)c(C)cc1OC.Cl (stereo not shown) [Ariadne hydrochloride],subjective effect (online experience report),"humans; 50 mg oral plus 25 mg at 90 min, person 77 kg ref 35",MDMA-like effect but no psychedelic effects
"CCC(N)Cc1cc(OC)c(C)cc1OC (stereo not shown) [Ariadne, 2-amino-1-(2,5-dimethoxy-4-methylphenyl)-butane]",Emax,5-HT2B receptor [10],> 70%
same,Emax,5-HT2A receptor [2],> 70%
same,decrease in potency versus the alpha-methyl (DOx) counterpart,5-HT2A receptor [2],4-to-6 fold and 6 fold
same,Emax,5-HT2A receptor [2]; read-out: Emax (Gq),80%
same,activity at SERT,[11],essentially no activity
same,decrease in potency versus the alpha-methyl (DOx) counterpart,5-HT2A receptor [9],~ 4.5 fold
same,efficacy,5-HT2A receptor [9],83%
same,activity at NET,[12],essentially no activity
same,Emax,5-HT2C receptor,> 70%
same,EC50,dopamine 2 receptor,> 10000 nM
same,selectivity of 5-HT2 agonism over 5-HT1F,5-HT1F receptor,0.5-1 log
same,decrease in HTR count per 15 min compared to racemic DOPR,mice [4]; s.c.,> 3 fold
same,dose of peak (maximum) HTR,mice [4]; s.c.,10 mg/kg
same,hallucinogenic / psychoactive effect,humans; 32 mg p.o. ref 6,no hallucinogenic effect but a mild threshold psychoactive effect
same,subjective effect (online experience report),"humans; 75 mg orally, male ref 36","mild MDMA-like effects, but no obvious hallucinogenic effect"
same,subjective effect (online experience report),"humans; 125 mg orally, female ref 37",unique hybrid between MDMA-like and DOX/psychedelic-like activity
same,dose leading to discernable psychoactive effects,humans; aggregate of human data,> 50 mg
same,dose up to which no hallucinogenic effects were observed,humans; aggregate of human data,100 to 300 mg
same,activity at DAT,[13],essentially no activity
same,EC50,dopamine 1 receptor,> 10000 nM
same,substitution for MDMA stimulus,rats [14],full substitution for MDMA stimulus
same,EC50,adrenergic receptors,> 10000 nM
same,brain penetration,[15],high brain penetration
same,displacement of standard radioligands,5-HT2A receptor [16],more than 50%
same,displacement of standard radioligands,5-HT2B receptor [17],more than 50%
same,serotonergic-like spasmogenic effect,rat smooth muscle,weak serotonergic-like effect
same,substitution in LSD trained animals,rats [18],substituted responding in LSD trained animals
same,combined score of DOM-like behavioral features,cats,low combined score of DOM-like behavioral features
"COc1cc(CC(C)N)c(OC)cc1C (stereo not shown) [DOM, 2,5-dimethoxy-4-methyl-amphetamine, reference compound]",Emax,5-HT2A receptor [2]; read-out: Emax (Gq),96%
same,efficacy,5-HT2A receptor [9],103%
same,dose producing classic hallucinogen effects,humans,> 3 mg
same,"dose producing detectable psychoactive, sub-hallucinogenic effects",humans,1 to 3 mg
same,potency relative to mescaline in humans,humans; per oral administration ref 6,approximately 100 times
CN(C)CCc1c[nH]c2cccc(O)c12 [psilocin],HTR counts,mice [1],15-25 HTR events per 15 min
same,greater signaling potency in comparison to 6F-DET,5-HT2A receptors [7],15 fold
same,signaling efficacy,5-HT2A receptors [7]; depending on the specific readout,50-70%
same,greater affinity in comparison to 6F-DET,5-HT2C receptors,10 fold
CCC(N)Cc1cc(OC)c(I)cc1OC (stereo not shown) [iodo-Ariadne],increase in potency compared to Ariadne,5-HT2A receptor [2]; Gq dissociation,> 10 fold
same,loss in efficacy versus the alpha-methyl (DOx) counterpart,5-HT2A receptor [2]; Gq dissociation,10%
same,decrease in potency versus the alpha-methyl (DOx) counterpart,5-HT2A receptor [2],10 fold
same,EC50,"5-HT2A receptor [2]; read-out: EC50 (Gq), Gq dissociation BRET",16 nM
same,decrease in potency versus the alpha-methyl (DOx) counterpart,5-HT2A receptor [9],5 fold
same,drop in efficacy versus the alpha-methyl (DOx) counterpart,5-HT2A receptor [9],20%
CCC(N)Cc1cc(OC)c(COC)cc1OC (stereo not shown) [4C-MOM],potency at 5-HT2B compared to Ariadne,5-HT2B receptor [10]; Gq dissociation,twice as potent
same,less potent at 5-HT2A compared to Ariadne,5-HT2A receptor [2]; Gq dissociation,approximately 2 fold
same,HTR response,mice [4]; s.c.,only residual HTR
CCC(N)Cc1cc(OC)c(C(F)(F)F)cc1OC (stereo not shown) [4C-TFM],"HTR after pretreatment with 5-HT2A antagonist MDL100,907 (volinanserin)",mice [4]; MDL100907 0.01 and 0.032 mg/kg ip 15 min prior,completely inhibited
